Assay results published in the array DNA melting data of Ke et al. (doi:10.1101/2024.01.08.574731).

How the values were obtained:
[1] = folding enthalpy; higher = less favourable; fluorescence melt of hairpins on a sequencing array, two-state fit; conditions: sodium 0.088 M
Procedure, shortened: (§1)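 Hairpins were imaged by Cy3 fluorescence on a sequenced MiSeq flow cell with annealed Cy3 and quencher oligos, in 50 mM Na-HEPES pH 8.0, 25 mM NaCl, in 2.5 °C steps up to 60 °C. Bootstrapped two-state fits of normalised signals gave melting temperature and folding enthalpy. Four replicates were combined by inverse variance, and fitted temperatures were raised by 9.35 °C to match UV melts.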

[2] = melting temperature; fluorescence melt of hairpins on a sequencing array, two-state fit, raised by 9.35 °C to match UV melts; conditions: sodium 0.088 M
Procedure, shortened: as §1

| Sequence | folding enthalpy [1] | Tm [2] |
| --- | --- | --- |
| GTAGCTCGAAAGAGATAC (((.(((....))).))) | -43.5 kcal/mol | 54.9 °C |
| GTAGCTGAAAAGCTAC ((((((....)))))) | -37.9 kcal/mol | 60 °C |
| GTAGCTGGAAACAGTTAC (((.(((....))).))) | -32.8 kcal/mol | 42.8 °C |
| GTAGCTGGAAACAGTTGC (.(.(((....))).).) | -14.5 kcal/mol | 30.8 °C |
| GTAGCTGGAAACGGCTAC (((((.(....).))))) | -40.8 kcal/mol | 52.5 °C |
| GTAGGACCGAAAGGTTAC (((..(((....)))))) | -12.7 kcal/mol | 28.5 °C |
| GTAGGACGAAAGTCGTAC (((.(((....))).))) | -35.6 kcal/mol | 53.2 °C |
| GTAGGACGAAAGTCTTAC (((.(((....))).))) | -26.2 kcal/mol | 47.7 °C |
| GTAGGAGGAAACTCCCAC ((.((((....)))).)) | -16.4 kcal/mol | 30.9 °C |
| GTAGGCGAAAGCCCCTAC ((((((....)))..))) | -7.29 kcal/mol | 23.7 °C |
| GTAGGCGAAAGCCCTAC ((((((....))).))) | -14.8 kcal/mol | 47.7 °C |
| GTAGGCGAAAGCCGTTAC ((((((....)))..))) | -8.81 kcal/mol | 39.8 °C |
| GTAGGCGAAAGCCTTAC ((((((....))).))) | -9.64 kcal/mol | 44.9 °C |
| GTAGGCGGAAACGCTTGC (.(.(((....))).).) | -11.6 kcal/mol | 30.3 °C |
| GTAGGGGGAAACCCCTAC (((((((....))))))) | -37.4 kcal/mol | 61.9 °C |
| GTAGGTCCGAAAGGATAC (((..(((....)))))) | -12.1 kcal/mol | 28.8 °C |
| GTAGGTCGAAAGACTAC (((.(((....)))))) | -17.6 kcal/mol | 43.3 °C |
| GTAGGTCGAAAGACTTAC (((.(((....))).))) | -27.3 kcal/mol | 47.9 °C |
| GTAGTAGCGAAAGCTTAC (((..(((....)))))) | -11.3 kcal/mol | 30.5 °C |
| GTAGTAGGAAACTACCAC ((.((((....)))).)) | -17.2 kcal/mol | 32.2 °C |
| GTAGTCACGAAAGTGTAC (((..(((....)))))) | -12 kcal/mol | 30.5 °C |
| GTAGTCCGAAAGGATTAC (((.(((....))).))) | -34.5 kcal/mol | 49.4 °C |
| GTAGTCGAAAGACATTAC ((((((....)))..))) | -9.35 kcal/mol | 23.5 °C |

| Sequence | folding enthalpy [1] | Tm [2] |
| --- | --- | --- |
| GTAGTCGAAAGACTATAC ((((((....)))..))) | -13.2 kcal/mol | 42 °C |
| GTAGTCGGAAACGACTGC (.(((((....))))).) | -29 kcal/mol | 53.7 °C |
| GTAGTGACGAAAGTCTAC (((..(((....)))))) | -15.9 kcal/mol | 29.7 °C |
| GTAGTGCGAAAGCATTAC (((.(((....))).))) | -25.6 kcal/mol | 51 °C |
| GTAGTGGAAACACTAC ((((((....)))))) | -45.9 kcal/mol | 53.4 °C |
| GTAGTGGGAAACCATTAC (((.(((....))).))) | -32 kcal/mol | 38.1 °C |
| GTAGTGGGAAACCGCTAC ((((.((....)).)))) | -48.7 kcal/mol | 51.5 °C |
| GTAGTTACGAAAGTATAC (((..(((....)))))) | -10.3 kcal/mol | 23.9 °C |
| GTAGTTCGAAAGAAATAC (((.(((....))).))) | -29.2 kcal/mol | 42.2 °C |
| GTAGTTCGAAAGAATTAC (((.(((....))).))) | -26.8 kcal/mol | 42.4 °C |
| GTATAAGAAATTATAC ((((((....)))))) | -14.5 kcal/mol | 29.6 °C |
| GTATAAGCGAAAGCTTAC (((..(((....)))))) | -9.03 kcal/mol | 33.8 °C |
| GTATAAGGAAACTTATAC (((((((....))))))) | -30.9 kcal/mol | 46 °C |
| GTATACCCGAAAGGGTAC (((..(((....)))))) | -8.81 kcal/mol | 32.4 °C |
| GTATACGAAAGTACTTAC ((((((....)))..))) | -13.5 kcal/mol | 31.5 °C |
| GTATACGAAAGTAGTAC ((((((....))).))) | -11.7 kcal/mol | 29.6 °C |
| GTATAGAAATATAC (((((....))))) | -7.94 kcal/mol | 23.1 °C |
| GTATAGACGAAAGTCTAC (((..(((....)))))) | -10.5 kcal/mol | 33.5 °C |
| GTATAGGAAACTATAC ((((((....)))))) | -25.8 kcal/mol | 41.5 °C |
| GTATAGGCGAAAGCCTAC (((..(((....)))))) | -8.12 kcal/mol | 31.8 °C |
| GTATATCCGAAAGGATAC (((..(((....)))))) | -12.4 kcal/mol | 34.7 °C |
| GTATATCGAAAGATGTAC (((.(((....))).))) | -31.9 kcal/mol | 44.5 °C |
| GTATATCGAAAGATTTAC (((.(((....))).))) | -21.8 kcal/mol | 36.4 °C |

| Sequence | folding enthalpy [1] | Tm [2] |
| --- | --- | --- |
| GTATATGGAAACGTATAC (((((.(....).))))) | -24.4 kcal/mol | 35.2 °C |
| GTATCACCGAAAGGTTAC (((..(((....)))))) | -8.26 kcal/mol | 25.8 °C |
| GTATCAGGAAACTGGTAC (((.(((....))).))) | -29.5 kcal/mol | 43.5 °C |
| GTATCCCGAAAGGGCTAC (((.(((....))).))) | -22.5 kcal/mol | 41.3 °C |
| GTATCCCGAAAGGGTTAC (((.(((....))).))) | -21 kcal/mol | 47.4 °C |
| GTATCCGAAAGGAACTAC ((((((....)))..))) | -14.3 kcal/mol | 33.4 °C |
| GTATCCGAAAGGAGCTAC ((((((....)))..))) | -12.6 kcal/mol | 31.8 °C |
| GTATCCGAAAGGATCTAC ((((((....)))..))) | -13.7 kcal/mol | 39.1 °C |
| GTATCGAAAGATAC (((((....))))) | -25.1 kcal/mol | 52.7 °C |
| GTATCGCGAAAGCGGTAC (((.(((....))).))) | -29.2 kcal/mol | 56.5 °C |
| GTATCGGGAAACCGGTAC (((.(((....))).))) | -32 kcal/mol | 48.9 °C |
| GTATCTCCGAAAGGATAC (((..(((....)))))) | -19.6 kcal/mol | 30.7 °C |
| GTATCTCGAAAGAGGTAC (((.(((....))).))) | -34.4 kcal/mol | 48.7 °C |
| GTATCTCGAAAGAGTTAC (((.(((....))).))) | -26.6 kcal/mol | 36.4 °C |
| GTATCTGAAAAGATAC ((((((....)))))) | -33.2 kcal/mol | 49.2 °C |
| GTATGACCGAAAGGTTAC (((..(((....)))))) | -10.3 kcal/mol | 30.5 °C |
| GTATGAGGAAACTCGTAC (((.(((....))).))) | -33.4 kcal/mol | 44 °C |
| GTATGCCGAAAGGCTAC (((.(((....)))))) | -13.1 kcal/mol | 48.3 °C |
| GTATGCGAAAGCAATAC ((((((....))).))) | -20.3 kcal/mol | 49.4 °C |
| GTATGCGAAAGCAATTAC ((((((....)))..))) | -10.7 kcal/mol | 28.2 °C |
| GTATGCGAAAGCAGCTAC ((((((....)))..))) | -13.4 kcal/mol | 32.8 °C |
| GTATGCGGAAACACATAC (((((.(....).))))) | -32.8 kcal/mol | 39.8 °C |
| GTATGCGGAAACGCATGC (.(((((....))))).) | -21.2 kcal/mol | 55.5 °C |

| Sequence | folding enthalpy [1] | Tm [2] |
| --- | --- | --- |
| GTATGCGGAAACGTATGC (.((.((....)).)).) | -18 kcal/mol | 32.2 °C |
| GTATGGACGAAAGTCTAC (((..(((....)))))) | -10.9 kcal/mol | 29.2 °C |
| GTATGGCGAAAGCCGTAC (((.(((....))).))) | -25.9 kcal/mol | 56.9 °C |
| GTATGGGAAACCATAC ((((((....)))))) | -36.9 kcal/mol | 50.8 °C |
| GTATGGGGAAACCCATAC (((((((....))))))) | -33.5 kcal/mol | 59 °C |
| GTATGTCGAAAGACGTAC (((.(((....))).))) | -24.8 kcal/mol | 52.8 °C |
| GTATGTCGAAAGACTTAC (((.(((....))).))) | -25.1 kcal/mol | 45.5 °C |
| GTATGTGGAAACACGTAC (((.(((....))).))) | -29.3 kcal/mol | 47.1 °C |
| GTATTACGAAAGTATAC (((.(((....)))))) | -18.1 kcal/mol | 32.5 °C |
| GTATTAGGAAACCAATAC (((((.(....).))))) | -14.2 kcal/mol | 25.9 °C |
| GTATTCGAAAGAAGTAC ((((((....))).))) | -8.84 kcal/mol | 24.9 °C |
| GTATTCGCGAAAGCGTAC (((..(((....)))))) | -8 kcal/mol | 23.4 °C |
| GTATTGGAAACAATAC ((((((....)))))) | -26.9 kcal/mol | 46.5 °C |
| GTATTGGGAAACCAATGC (.(((((....))))).) | -26.9 kcal/mol | 44.3 °C |
| GTATTGGGAAACCAGTAC (((.(((....))).))) | -27.3 kcal/mol | 40 °C |
| GTATTTCGAAAGAACTAC (((.(((....))).))) | -19.2 kcal/mol | 31.7 °C |
| GTATTTCGAAAGAATTAC (((.(((....))).))) | -28.3 kcal/mol | 33.3 °C |
| GTCAAAGGAAACCTTGAC (((((.(....).))))) | -26.9 kcal/mol | 38.2 °C |
| GTCAAAGGAAACTTTGAC (((((((....))))))) | -44.9 kcal/mol | 55.8 °C |
| GTCAACCCGAAAGGGGAC (((..(((....)))))) | -15 kcal/mol | 41.8 °C |
| GTCAACGGAAACGTTGGC (.(((((....))))).) | -32.5 kcal/mol | 54.9 °C |
| GTCAAGCGAAAGCTCGAC (((.(((....))).))) | -30.3 kcal/mol | 49.7 °C |
